Assay results from ChEMBL document CHEMBL1137629, “Antiproliferative effect of dihydroxyacetone on Trypanosoma brucei bloodstream forms: cell cycle progression, subcellular alterations, and cell death” (Antimicrob Agents Chemother, 2007).
Active and inactive are the calls of the source. The rule behind the calls is not given here.

Columns and labels:
[1] = test system: Trypanosoma brucei; test: Trypanocidal activity against Trypanosoma brucei bloodstream form assessed as cell death at 1 mM by spectrophotometry in presence of 1 mM glucose; assay type: functional, organism-based
[2] = test system: Trypanosoma brucei; test: Effect on cell cycle of Trypanosoma brucei bloodstream form assessed as increase in cells with two nuclei and one kinetoplast at 1 to 3 mM using DAPI staining by phase-contrast microscopy; assay type: functional, organism-based
Procedure, shortened: (§1)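 Bloodstream forms (MITat 1.2, EATRO 427) grown 24 h with or without DHA. Aliquots washed twice in PBS, resuspended, placed on slides and fixed with methanol. Stained 5 min with DAPI (0.1 μg/ml final), then washed. Phase-contrast and fluorescence images scored for nucleus/kinetoplast numbers (1N1K, 1N2K, 2N2K, 2N1K, abnormal). n = 4, Student's t test, SD.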

[3] = test system: Trypanosoma brucei; test: Effect on morphological changes in Trypanosoma brucei bloodstream form assessed as change in cell nucleus at 3 mM after 24 hrs by transmission electron microscopy; assay type: functional, organism-based
Procedure, shortened: (§2)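 Parasites exposed 24 h to 3 mM DHA. 10⁸ cells fixed 1 h at 4°C in 2% glutaraldehyde in 0.2 M sodium cacodylate with 0.12 M sucrose, held overnight in buffer, postfixed in 1.5% osmium tetroxide and stained with 0.5% uranyl acetate. Dehydrated in ethanol, cleared in propylene oxide, embedded in Agar 100. Sections stained with 5% uranyl acetate and 0.4% lead citrate for TEM. Rapamycin (5 μM) served as the autophagy positive control.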

[4] = test system: Trypanosoma brucei; test: Induction of apoptosis-like programmed cell death in Trypanosoma brucei bloodstream form assessed as increase in intracellular reactive oxygen species production at 5 uM after 24 hrs by FACS analysis; assay type: functional
[5] = test system: Trypanosoma brucei; test: Induction of apoptosis-like programmed cell death in Trypanosoma brucei bloodstream form assessed as phosphatidylserine exposure in outer leaflet of plasma membrane at 3 mM after 24 hrs by V-Fluos staining staining; assay type: functional
Procedure, shortened: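 After 24 h DHA exposure of axenic bloodstream-form T. brucei MITat 1.2 (EATRO 427; 37°C, 5% CO₂), cells were washed in HEPES buffer (10 mM, pH 7.4, 140 mM NaCl, 5 mM CaCl₂). They were then stained with annexin V-Fluos for 15 min at 4°C and analysed by flow cytometry.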

[6] = test system: Trypanosoma brucei; test: Effect on cell cycle of Trypanosoma brucei bloodstream form assessed as DNA content at 4 mM after 24 hrs using propidium iodide staining by FACS analysis; assay type: functional
Procedure, shortened: (§3)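 T. brucei bloodstream forms (MITat 1.2, strain EATRO 427), axenic culture at 37°C, 5% CO₂. Treated 24 h. At least 5 × 10⁵ cells washed in PBS, lysed hypotonically 30 min at room temperature in 10 mM phosphate buffer pH 7.4 with 6 μM digitonin. Nuclei stained with propidium iodide (10 μg/ml final) and analysed by flow cytometry for G₁/S/G₂ distribution and degraded DNA.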

[7] = test system: Trypanosoma brucei; test: Effect on cell cycle of Trypanosoma brucei bloodstream form assessed as induction of necrosis at 2 mM after 24 hrs using propidium iodide staining by FACS analysis; assay type: functional
Procedure, shortened: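 Bloodstream forms exposed 24 h at 37°C, 5% CO₂. Cells at 2 × 10⁶/ml incubated 10 min with propidium iodide (5 μg/ml), and uptake read by flow cytometry as a measure of membrane integrity. Digitonin (6 μM) served as the necrosis positive control.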

[8] = test system: Trypanosoma brucei; test: Induction of apoptosis-like programmed cell death in Trypanosoma brucei bloodstream form assessed as loss of mitochondrial-membrane potential at 1 mM after 24 hrs by TMRE staining; assay type: functional
Procedure, shortened: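 T. brucei MITat 1.2 (EATRO 427) bloodstream forms were grown axenically at 37°C, 5% CO₂ and exposed to DHA for 24 h. Cells at 10⁶/ml were stained with 25 nM TMRE in culture medium for 30 min at 37°C and read at once by flow cytometry. Depolarization control: valinomycin 100 nM. Lower fluorescence signifies lost membrane potential.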

[9] = test system: Trypanosoma brucei; test: Trypanocidal activity against Trypanosoma brucei bloodstream form assessed as cell death at 1 mM after 40 mins by spectrophotometry; assay type: functional, organism-based
[10] = test system: Trypanosoma brucei; test: Trypanocidal activity against Trypanosoma brucei bloodstream form assessed as decrease in cell viability at 1 mM up to 40 mins by spectrophotometry; assay type: functional, organism-based
Procedure, shortened: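 Viability as a carbon source. Bloodstream forms incubated in basic medium lacking glucose and serum: unsupplemented, with 1 mM glucose, or with 1 mM DHA. Cell density and motility followed over time. Triplicate, SD.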

[11] = test system: Trypanosoma brucei; test: Effect on morphological changes in Trypanosoma brucei bloodstream form assessed as presence of more than one flagellum at 3 mM after 24 hrs by transmission electron microscopy; assay type: functional, organism-based; procedure, shortened: as §2
[12] = test system: Trypanosoma brucei; test: Effect on morphological changes in Trypanosoma brucei bloodstream form assessed as presence of atypical combination of number of nucleus after 24 hrs using DAPI staining by phase-contrast microscopy; assay type: functional, organism-based; procedure, shortened: as §1
[13] = test system: Trypanosoma brucei; test: Trypanocidal activity against Trypanosoma brucei bloodstream form at < 1 mM; assay type: functional, organism-based
[14] = test system: Trypanosoma brucei; test: Effect on morphological changes in Trypanosoma brucei bloodstream form assessed as increase in cell size at 5 mM after 20 hrs by scanning electron microscopy; assay type: functional, organism-based
Procedure, shortened: (§4)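 Cells grown 20 h with 5 mM DHA. Fixed and stained as for TEM (glutaraldehyde, osmium tetroxide, uranyl acetate), then dehydrated through 50, 75, 95 and 100% ethanol. Critical-point dried and gold-palladium sputter-coated for scanning electron microscopy.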

[15] = test system: Trypanosoma brucei; test: Effect on morphological changes in Trypanosoma brucei bloodstream form assessed as presence of glycosomes at 3 mM after 24 hrs by transmission electron microscopy; assay type: functional, organism-based; procedure, shortened: as §2
[16] = test system: Trypanosoma brucei; test: Effect on morphological changes in Trypanosoma brucei bloodstream form assessed as presence of more than one flagellum after 24 hrs using DAPI staining by phase-contrast microscopy; assay type: functional, organism-based; procedure, shortened: as §1
[17] = test system: Trypanosoma brucei; test: Trypanocidal activity against Trypanosoma brucei bloodstream form assessed as phosphatase activity; assay type: functional, organism-based
Procedure, shortened: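 Parasites in exponential growth diluted to 2 × 10⁵ cells/ml and cultured 24 h with 1–4 mM DHA. Lysis buffer with p-nitrophenyl phosphate (in 1 M sodium acetate pH 5.5, 1% Triton X-100) added. Read at 405 nm after 6 h at 37°C. IC₅₀ derived from phosphatase activity (Bodley method).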

[18] = test system: Trypanosoma brucei; test: Effect on morphological changes in Trypanosoma brucei bloodstream form assessed as increase in cisternal and vesicular structures within cytosol at 3 mM after 24 hrs by transmission electron microscopy; assay type: functional, organism-based; procedure, shortened: as §2
[19] = test system: Trypanosoma brucei; test: Effect on cell cycle of Trypanosoma brucei bloodstream form assessed as DNA content at 3 mM after 24 hrs using propidium iodide staining by FACS analysis; assay type: functional; procedure, shortened: as §3
[20] = test system: Trypanosoma brucei; test: Effect on morphological changes in Trypanosoma brucei bloodstream form assessed as presence of more than one flagellum at 5 mM after 20 hrs by scanning electron microscopy; assay type: functional, organism-based; procedure, shortened: as §4
[21] = test system: Trypanosoma brucei; test: Trypanocidal activity against Trypanosoma brucei bloodstream form at 5 mM up to 24 hrs by spectrophotometry; assay type: functional
Procedure, shortened: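 Proliferation measured in complete medium (33 mM glucose, 15% serum) with a range of DHA concentrations. Cell density followed over 24 h. Triplicate, SD.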

[22] = test system: Trypanosoma brucei; test: Effect on morphological changes in Trypanosoma brucei bloodstream form assessed as presence of atypical combination of number of nucleus at 5 mM after 20 hrs by scanning electron microscopy; assay type: functional, organism-based; procedure, shortened: as §4
[23] = test system: Trypanosoma brucei; test: Induction of apoptosis-like programmed cell death in Trypanosoma brucei bloodstream form assessed as increase in intracellular reactive oxygen species production at 3 mM after 24 hrs by FACS analysis; assay type: functional
Procedure, shortened: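 Bloodstream-form T. brucei MITat 1.2 (VSG 221, strain EATRO 427) were grown axenically at 37°C, 5% CO₂ and exposed to DHA for 24 h. Control and treated cells were then loaded with 10 μM dichlorofluorescein diacetate for 1 h at 37°C. Intracellular fluorescence intensity was read by flow cytometry.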

O=C(CO)CO [DIHYDROXYACETONE]
Activity [1]: inactive | Activity [2]: Active | Activity [3]: inactive | Activity [4]: 33.6% | Activity [5]: 11.9% | Activity [6]: 9.7% | Activity [7]: 8.3% | Activity [8]: 4.9% | Activity [9]: Active | Activity [10]: inactive | Activity [11]: Active | Activity [12]: Dose-dependent effect | Activity [13]: Active | Activity [14]: inactive | Activity [15]: Active | Activity [16]: Dose-dependent effect | IC50 [17]: 1030 µM | Activity [18]: Active | Activity [19]: 8% | Activity [20]: Active | Activity [21]: 100% | Activity [22]: inactive | Activity [23]: 14.4%
